Consider seven molecules from ChEMBL document CHEMBL1177875, “Antitumor activity of (-)-alpha-bisabolol-based thiosemicarbazones against human tumor cell lines” (2010).

What all share (format): functional
The subject of one assay is OVCAR-3. Briefly: Cytotoxicity against human OVCAR-3 cells by sulforhodamine B assay. Conditions: for CC50: read-out: LC50 (the source's name). An outline of the steps:
(§1)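 Growth of the human tumor cell line was read colorimetrically with sulforhodamine B, following the NCI standard protocol, with doxorubicin as positive control. Compounds were tested at four concentrations in 10-fold dilutions (0.25 to 250). Dose-response curves gave GI50 (the concentration for 50% growth inhibition), TGI (total growth inhibition) and LC50 (50% cell death).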

Assay [1] can be described thus: Cytotoxicity against human PCO3 cells by sulforhodamine B assay. As to conditions: for CC50: read-out: LC50 (the source's name). The method, boiled down: as §1
(The SRB assay estimates cell density from bound dye.)

For another assay, the system named is HT-29. Briefly: Cytotoxicity against human HT-29 cells by sulforhodamine B assay. Conditions: for CC50: read-out: LC50 (the source's name). The method, boiled down: as §1
The subject of another assay is NCI-H460. As to the kind of experiment: Cytotoxicity against human NCI-H460 cells by sulforhodamine B assay. Conditions: for CC50: read-out: LC50 (the source's name). The method, boiled down:
as §1

In a further assay the test system is MCF7. As to the kind of experiment: Cytotoxicity against human MCF7 cells by sulforhodamine B assay. Conditions: for CC50: read-out: LC50 (the source's name). An outline of the steps: as §1
A short description of assay [2]: Cytotoxicity against human NCI/ADR cells by sulforhodamine B assay. As to conditions: NCI/ADR-RES; for CC50: read-out: LC50 (the source's name). An outline of the steps: as §1
Another assay has as its system K562. Briefly: Cytotoxicity against human K562 cells by sulforhodamine B assay. As to conditions: for CC50: read-out: LC50 (the source's name). The method, boiled down:
as §1

For a further assay, the system named is UACC-62. Briefly: Cytotoxicity against human UACC62 cells by sulforhodamine B assay. An outline of the steps: as §1

The GI50 is the concentration at which growth is held to half of that of the control. Higher therefore signals lower sensitivity of the cells. Usually TGI stands for the concentration at which net growth stops. For the molecule `CC1=CC[C@@H]([C@@](C)(O)CCCC(C)(C)NC(=S)N/N=C\c2ccccc2Cl)CC1`, the GI50 in the assay with OVCAR-3 was 42 µM; in assay [1], 18.8 µM; in the assay with HT-29 it was 23.7 µM; with NCI-H460, 24.6 µM; in the assay on MCF7 it was 31.2 µM; in assay [2], over 100 µM. Besides, the GI50 was found to be 150 nM in the assay on K562 and 53.3 µM with UACC-62. The TGI (in the assay with OVCAR-3; in assay [1]; in the assay with HT-29; with NCI-H460; in the assay with MCF7; in assay [2]) was over 100 µM throughout. The results for the TGI in the assay on K562 and with UACC-62 were 4110 nM and over 100 µM, respectively. The CC50 (in the assay on OVCAR-3; in assay [1]; in the assay with HT-29; in the assay with NCI-H460; in the assay with MCF7; in assay [2]) was over 100 µM in each case. For the same molecule, the CC50 with K562 is 8.5 µM. Moreover, in the assay on UACC-62, the LC50 (50% cell kill) is over 100 µM.
In the case of `CC1=CC[C@@H]([C@@](C)(O)CCCC(C)(C)NC(=S)N/N=C\c2ccc(Cl)cc2)CC1`, the GI50 in the assay on OVCAR-3 amounted to 6.66 µM; in assay [1], 7.58 µM; with HT-29, 7.35 µM; in the assay on NCI-H460 it was 8.72 µM; in the assay on MCF7, 6.89 µM; in assay [2] it was 7.58 µM. The GI50 worked out at 40 nM in the assay with K562 and 7.35 µM with UACC-62. Besides, the TGI was 12.8 µM in the assay with OVCAR-3; 22.7 µM in assay [1]; 22.6 µM in the assay on HT-29; over 100 µM in the assay on NCI-H460; 15.8 µM with MCF7; 36.4 µM in assay [2]. In addition, the TGI with K562 was determined as 730 nM; with UACC-62, 13.8 µM. Further, the CC50 with OVCAR-3 was 40.6 µM; in assay [1] it was 48.5 µM; in the assay with HT-29 it was 47.3 µM; in the assay on NCI-H460, over 100 µM; in the assay on MCF7, 44.3 µM; in assay [2], over 100 µM. Besides, the CC50 in the assay with K562 was determined as 10.3 µM. Further, the LC50 (50% cell kill) with UACC-62 amounted to 40.6 µM.
Turning to `CC1=CC[C@@H]([C@@](C)(O)CCCC(C)(C)NC(=S)N/N=C(/C)c2ccccc2)CC1`, the GI50 with OVCAR-3 stood at 14.3 µM; in assay [1], 19.9 µM; in the assay with HT-29, 28.4 µM; in the assay with NCI-H460, 12.6 µM; in the assay on MCF7, 23.6 µM; in assay [2], 0.75 µM. The GI50 turned out to be 10 nM in the assay on K562 and 22.4 µM with UACC-62. The TGI in the assay with OVCAR-3 was 59.5 µM; in assay [1], over 100 µM; with HT-29, over 100 µM; in the assay on NCI-H460, over 100 µM; in the assay on MCF7 it was 62.9 µM; in assay [2] it was over 100 µM. For the same molecule, the TGI in the assay with K562 is 70 nM; with UACC-62, 93.3 µM. Moreover, the CC50 (in the assay with OVCAR-3; in assay [1]; in the assay with HT-29; in the assay with NCI-H460; in the assay on MCF7; in assay [2]) was over 100 µM throughout. The CC50 in the assay on K562 stood at 1.54 µM. In addition, the LC50 (50% cell kill) in the assay with UACC-62 is over 100 µM.
As for `CC1=CC[C@@H]([C@@](C)(O)CCCC(C)(C)NC(=S)NN=C(c2ccccc2)c2ccccc2)CC1`, the GI50 in the assay on OVCAR-3 is over 100 µM; in assay [1], over 100 µM; in the assay on HT-29, over 100 µM; with NCI-H460 it was 13.5 µM; in the assay on MCF7, 36.7 µM; in assay [2], 3.31 µM. Moreover, the GI50 in the assay with K562 was 1940 nM; in the assay with UACC-62 it was over 100 µM. Moreover, the TGI (with OVCAR-3; in assay [1]; in the assay with HT-29; with NCI-H460; with MCF7; in assay [2]) was over 100 µM each time. Also, the TGI is 4190 nM in the assay on K562 and over 100 µM in the assay with UACC-62. Also, the CC50 (with OVCAR-3; in assay [1]; in the assay with HT-29; with NCI-H460; with MCF7; in assay [2]) was over 100 µM throughout. The CC50 in the assay on K562 was determined as 10.3 µM. Also, the LC50 (50% cell kill) in the assay with UACC-62 was over 100 µM.
For the molecule `CC1=CC[C@@H]([C@@](C)(O)CCCC(C)(C)NC(=S)N/N=C\c2cccc(Cl)c2)CC1`, the concentration for 50% growth inhibition (GI50) was determined as 8.27 µM in the assay with OVCAR-3; 11.2 µM in assay [1]; 6.89 µM with HT-29; 44.3 µM in the assay on NCI-H460; 7.35 µM with MCF7; 7.35 µM in assay [2]. Besides, the figures for the GI50 in the assay on K562 and in the assay with UACC-62 were 30 nM and 7.81 µM, respectively. Moreover, the TGI in the assay on OVCAR-3 is 26.5 µM; in assay [1], 37.8 µM; with HT-29 it was 16.5 µM; with NCI-H460 it was over 100 µM; in the assay on MCF7, 19.5 µM; in assay [2], 31.9 µM. Besides, the TGI in the assay with K562 came out at 1060 nM; in the assay on UACC-62, 18.1 µM. The CC50 with OVCAR-3 was 48 µM; in assay [1] it was 57 µM; with HT-29, 45.9 µM; with NCI-H460 it was over 100 µM; in the assay with MCF7 it was 45.9 µM; in assay [2], over 100 µM. Besides, the CC50 with K562 came to 56.3 µM. In the assay with UACC-62, this molecule registered an LC50 (50% cell kill) of 42.7 µM.
Take `COc1cccc2c1C(=O)c1c(O)c3c(c(O)c1C2=O)C[C@@](O)(C(=O)CO)C[C@@H]3O[C@H]1C[C@H](N)[C@H](O)[C@H](C)O1` [DOXORUBICIN]: the GI50 worked out at 0.07 µM in the assay with OVCAR-3; 0.17 µM in assay [1]; 0.18 µM with HT-29; 0.05 µM with NCI-H460; 0.04 µM in the assay with MCF7; 5.99 µM in assay [2]. Also, the GI50 turned out to be 30 nM in the assay with K562 and 0.18 µM in the assay with UACC-62. The concentration for total growth inhibition (TGI) was 8.11 µM with OVCAR-3; 2.3 µM in assay [1]; 46 µM in the assay on HT-29; 1.42 µM in the assay on NCI-H460; 1.84 µM with MCF7; over 100 µM in assay [2]. Besides, the TGI in the assay on K562 came out at 330 nM; with UACC-62, 0.55 µM. The CC50 with OVCAR-3 is over 100 µM; in assay [1] it was over 100 µM; with HT-29, over 100 µM; in the assay on NCI-H460 it was 37.9 µM; in the assay with MCF7 it was 46 µM; in assay [2] it was over 100 µM. Moreover, the CC50 in the assay with K562 is over 100 µM.
With `CC(C)=CCC[C@](C)(O)[C@@H]1CC=C(C)CC1` [LEVOMENOL], the GI50 (in the assay with OVCAR-3; in assay [1]; in the assay with HT-29; with NCI-H460; with MCF7; in assay [2]) was over 100 µM in each case. The values for the GI50 in the assay on K562 and with UACC-62 were 6370 nM and over 100 µM, respectively. Further, the TGI (in the assay on OVCAR-3; in assay [1]; in the assay with HT-29; in the assay with NCI-H460; in the assay with MCF7; in assay [2]) was over 100 µM each time. For the same molecule, the TGI in the assay with K562 is over 100000 nM; in the assay with UACC-62, over 100 µM. The CC50 (with OVCAR-3; in assay [1]; in the assay with HT-29; in the assay with NCI-H460; in the assay with MCF7; in assay [2]) was over 100 µM each time. Also, the CC50 in the assay with K562 was over 100 µM.
